Source: ChEMBL document CHEMBL1153373, “Effect of ring size on conformation and biological activity of cyclic cationic antimicrobial peptides” (J Med Chem, 2009)
In brackets after ≈: the same amount, converted by molar mass. Square brackets hold non-standard residues; d marks the D form. Peptide text beside a SMILES is read from it.

Key:
Staphylococcus aureus = experiment: Antimicrobial activity against Staphylococcus aureus after 24 hrs by standard microtiter dilution method; assay type: functional
Streptococcus pneumoniae = experiment: Antimicrobial activity against Streptococcus pneumoniae after 24 hrs by standard microtiter dilution method; assay type: functional
Corynebacterium jeikeium = experiment: Antimicrobial activity against Corynebacterium jeikeium after 24 hrs by standard microtiter dilution method; assay type: functional
[1] = system: Acinetobacter calcoaceticus; experiment: Antimicrobial activity against Acinetobacter calcoaceticus after 24 hrs by standard microtiter dilution method; assay type: functional
Enterobacter cloacae = experiment: Antimicrobial activity against Enterobacter cloacae after 24 hrs by standard microtiter dilution method; assay type: functional
Escherichia coli = experiment: Antimicrobial activity against Escherichia coli after 24 hrs by standard microtiter dilution method; assay type: functional
Klebsiella pneumoniae = experiment: Antimicrobial activity against Klebsiella pneumoniae after 24 hrs by standard microtiter dilution method; assay type: functional
Serratia marcescens = experiment: Antimicrobial activity against Serratia marcescens after 24 hrs by standard microtiter dilution method; assay type: functional
Enterococcus faecalis = experiment: Antimicrobial activity against Enterococcus faecalis after 24 hrs by standard microtiter dilution method; assay type: functional
Streptococcus mitis = experiment: Antimicrobial activity against Streptococcus mitis after 24 hrs by standard microtiter dilution method; assay type: functional
Streptococcus pyogenes = experiment: Antimicrobial activity against Streptococcus pyogenes after 24 hrs by standard microtiter dilution method; assay type: functional
[2] = system: Stenotrophomonas maltophilia; experiment: Antimicrobial activity against Stenotrophomonas maltophilia after 24 hrs by standard microtiter dilution method; assay type: functional
Cryptococcus neoformans = experiment: Antimicrobial activity against Cryptococcus neoformans after 24 hrs by standard microtiter dilution method; assay type: functional
How it was run: (§1)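 Fungal MICs were determined by standard microtitre dilution, taken as the lowest peptide concentration inhibiting growth after 24 h incubation at 37 °C.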

[3] = system: Staphylococcus epidermidis; experiment: Antimicrobial activity against Staphylococcus epidermidis after 24 hrs by standard microtiter dilution method; assay type: functional
Pseudomonas aeruginosa = experiment: Antimicrobial activity against Pseudomonas aeruginosa after 24 hrs by standard microtiter dilution method; assay type: functional
Candida albicans = experiment: Antimicrobial activity against Candida albicans after 24 hrs by standard microtiter dilution method; assay type: functional; how it was run: as §1
[4] = Therapeutic index, ratio of hemolytic activity in human RBC to MIC for Enterobacter cloacae; conditions: human red blood cells (RBC), read-out: TI

SMILES | MIC (Staphylococcus aureus) [µg/mL] | MIC (Streptococcus pneumoniae) [µg/mL] | MIC (Corynebacterium jeikeium) [µg/mL] | MIC [1] [µg/mL] | MIC (Enterobacter cloacae) [µg/mL] | MIC (Escherichia coli) [µg/mL] | MIC (Klebsiella pneumoniae) [µg/mL] | MIC (Serratia marcescens) [µg/mL] | MIC (Enterococcus faecalis) [µg/mL] | MIC (Streptococcus mitis) [µg/mL] | MIC (Streptococcus pyogenes) [µg/mL] | MIC [2] [µg/mL] | MIC (Cryptococcus neoformans) [µg/mL] | MIC [3] [µg/mL] | MIC (Pseudomonas aeruginosa) [µg/mL] | MIC (Candida albicans) [µg/mL] | selectivity ratio [4]
CC(C)C[C@@H]1NC(=O)[C@H](CCCCN)NC(=O)[C@H](C(C)C)NC(=O)[C@@H]2CCCN2C(=O)[C@@H](Cc2ccc(O)cc2)NC(=O)[C@H](CC(C)C)NC(=O)[C@H](CCCCN)NC(=O)[C@H](C(C)C)NC(=O)[C@H](CCCCN)NC(=O)[C@@H]2CCCN2C(=O)[C@@H](Cc2ccc(O)cc2)NC1=O | 16 (≈ 12 µM) | 2 (≈ 1.5 µM) | 2 (≈ 1.5 µM) | 8 (≈ 6.02 µM) | 256 (≈ 193 µM) | 64 (≈ 48.1 µM) | 32 (≈ 24.1 µM) | 256 (≈ 193 µM) | – | – | – | – | – | – | – | – | –
CC(C)C[C@@H]1NC(=O)[C@H](CCCCN)NC(=O)[C@H](C(C)C)NC(=O)[C@@H]2CCCN2C(=O)[C@@H](Cc2ccc(O)cc2)NC(=O)[C@H](CC(C)C)NC(=O)[C@H](CCCCN)NC(=O)[C@H](C(C)C)NC(=O)[C@H](CCCCN)NC(=O)[C@H](CC(C)C)NC(=O)[C@H](CCCCN)NC(=O)[C@@H]2CCCN2C(=O)[C@@H](Cc2ccc(O)cc2)NC(=O)[C@H](C(C)C)NC(=O)[C@H](CCCCN)NC1=O (cyclo(VKLKV[dY]PKLKVKL[dY]P)) [listing 1 of 2 here] | 2 (≈ 1.11 µM) | 0.5 (≈ 0.278 µM) | 2 (≈ 1.11 µM) | 2 (≈ 1.11 µM) | – | – | 8 (≈ 4.45 µM) | – | 2 (≈ 1.11 µM) | 0.5 (≈ 0.278 µM) | 0.5 (≈ 0.278 µM) | 4 (≈ 2.22 µM) | 1 (≈ 0.556 µM) | – | – | – | –
CC(C)C[C@@H]1NC(=O)[C@H](CCCCN)NC(=O)[C@@H]2CCCN2C(=O)[C@@H](Cc2ccc(O)cc2)NC(=O)[C@H](CCCCN)NC(=O)[C@H](C(C)C)NC(=O)[C@H](CC(C)C)NC(=O)[C@H](CCCCN)NC(=O)[C@H](C(C)C)NC(=O)[C@@H]2CCCN2C(=O)[C@@H](Cc2ccc(O)cc2)NC(=O)[C@H](CC(C)C)NC(=O)[C@H](CCCCN)NC(=O)[C@H](C(C)C)NC(=O)[C@H](CCCCN)NC1=O (cyclo(VKLVK[dY]PKLKVKL[dY]P)) | 32 (≈ 17.8 µM) | – | 1 (≈ 0.556 µM) | – | 256 (≈ 142 µM) | 16 (≈ 8.9 µM) | 8 (≈ 4.45 µM) | 256 (≈ 142 µM) | 4 (≈ 2.22 µM) | 4 (≈ 2.22 µM) | – | 8 (≈ 4.45 µM) | – | 16 (≈ 8.9 µM) | – | – | –
CC(C)C[C@@H]1NC(=O)[C@H](CCCCN)NC(=O)[C@H](C(C)C)NC(=O)[C@H](CCCCN)NC(=O)[C@@H]2CCCN2C(=O)[C@@H](Cc2ccc(O)cc2)NC(=O)[C@H](CCCCN)NC(=O)[C@H](CCCCN)NC(=O)[C@H](C(C)C)NC(=O)[C@@H]2CCCN2C(=O)[C@@H](Cc2ccc(O)cc2)NC1=O (cyclo(VKK[dY]PKVKL[dY]P)) | 256 (≈ 190 µM) | 256 (≈ 190 µM) | – | – | 256 (≈ 190 µM) | – | 256 (≈ 190 µM) | 256 (≈ 190 µM) | 256 (≈ 190 µM) | 64 (≈ 47.6 µM) | – | 256 (≈ 190 µM) | 128 (≈ 95.2 µM) | 256 (≈ 190 µM) | 256 (≈ 190 µM) | 256 (≈ 190 µM) | –
CC(C)C[C@@H]1NC(=O)[C@H](CCCCN)NC(=O)[C@H](C(C)C)NC(=O)[C@@H]2CCCN2C(=O)[C@@H](Cc2ccc(O)cc2)NC(=O)[C@H](CC(C)C)NC(=O)[C@H](CCCCN)NC(=O)[C@H](C(C)C)NC(=O)[C@H](CCCCN)NC(=O)[C@H](CC(C)C)NC(=O)[C@H](CCCCN)NC(=O)[C@@H]2CCCN2C(=O)[C@@H](Cc2ccc(O)cc2)NC(=O)[C@H](C(C)C)NC(=O)[C@H](CCCCN)NC1=O (cyclo(VKLKV[dY]PKLKVKL[dY]P)) [listing 2 of 2 here] | – | – | – | – | – | – | – | – | – | – | – | – | – | – | – | – | 2
CC(C)C[C@@H]1NC(=O)[C@H](CCCCN)NC(=O)[C@H](C(C)C)NC(=O)[C@@H]2CCCN2C(=O)[C@@H](Cc2ccc(O)cc2)NC(=O)[C@H](CC(C)C)NC(=O)[C@H](CCCCN)NC(=O)[C@H](C(C)C)NC(=O)[C@H](CCCCN)NC(=O)[C@H](CC(C)C)NC(=O)[C@H](CCCCN)NC(=O)[C@@H]2CCCN2C(=O)[C@@H](Cc2ccc(O)cc2)NC(=O)[C@H](CCCCN)NC(=O)[C@H](C(C)C)NC(=O)[C@H](CCCCN)NC1=O (cyclo(VKLKVK[dY]PKLKVKL[dY]P)) | – | 1 (≈ 0.519 µM) | – | 2 (≈ 1.04 µM) | 64 (≈ 33.2 µM) | 4 (≈ 2.08 µM) | – | – | 4 (≈ 2.08 µM) | – | – | – | 64 (≈ 33.2 µM) | 2 (≈ 1.04 µM) | – | 64 (≈ 33.2 µM) | –
CC(C)C[C@@H]1NC(=O)[C@H](CCCCN)NC(=O)[C@H](C(C)C)NC(=O)[C@@H]2CCCN2C(=O)[C@@H](Cc2ccc(O)cc2)NC(=O)[C@H](CC(C)C)NC(=O)[C@H](CCCCN)NC(=O)[C@H](C(C)C)NC(=O)[C@H](CCCCN)NC(=O)[C@@H]2CCCN2C(=O)[C@@H](Cc2ccc(O)cc2)NC(=O)[C@H](CCCCN)NC1=O (cyclo(KLK[dY]PKVKL[dY]PV)) | 64 (≈ 43.9 µM) | 16 (≈ 11 µM) | – | 16 (≈ 11 µM) | 256 (≈ 176 µM) | – | 64 (≈ 43.9 µM) | 256 (≈ 176 µM) | 64 (≈ 43.9 µM) | – | 2 (≈ 1.37 µM) | 128 (≈ 87.8 µM) | 16 (≈ 11 µM) | 64 (≈ 43.9 µM) | – | – | –
CC(C)C[C@@H]1NC(=O)[C@H](CCCCN)NC(=O)[C@H](C(C)C)NC(=O)[C@@H]2CCCN2C(=O)[C@@H](Cc2ccc(O)cc2)NC(=O)[C@H](CC(C)C)NC(=O)[C@H](CCCCN)NC(=O)[C@H](C(C)C)NC(=O)[C@H](CCCCN)NC(=O)[C@H](CC(C)C)NC(=O)[C@@H]2CCCN2C(=O)[C@@H](Cc2ccc(O)cc2)NC(=O)[C@H](C(C)C)NC1=O | 4 (≈ 2.59 µM) | 0.5 (≈ 0.324 µM) | 4 (≈ 2.59 µM) | 4 (≈ 2.59 µM) | 256 (≈ 166 µM) | 64 (≈ 41.5 µM) | – | 256 (≈ 166 µM) | 4 (≈ 2.59 µM) | 1 (≈ 0.649 µM) | 0.5 (≈ 0.324 µM) | 32 (≈ 20.8 µM) | – | 4 (≈ 2.59 µM) | 256 (≈ 166 µM) | 32 (≈ 20.8 µM) | –
CC(C)C[C@@H]1NC(=O)[C@H](CCCCN)NC(=O)[C@H](C(C)C)NC(=O)[C@@H]2CCCN2C(=O)[C@@H](Cc2ccc(O)cc2)NC(=O)[C@H](CC(C)C)NC(=O)[C@H](CCCCN)NC(=O)[C@H](C(C)C)NC(=O)[C@@H]2CCCN2C(=O)[C@@H](Cc2ccc(O)cc2)NC(=O)[C@H](CCCCN)NC1=O (cyclo(VKLK[dY]PVKL[dY]P)) | 64 (≈ 48.1 µM) | 8 (≈ 6.02 µM) | 2 (≈ 1.5 µM) | 8 (≈ 6.02 µM) | 256 (≈ 193 µM) | 64 (≈ 48.1 µM) | 64 (≈ 48.1 µM) | – | 32 (≈ 24.1 µM) | – | – | 64 (≈ 48.1 µM) | 32 (≈ 24.1 µM) | – | 256 (≈ 193 µM) | – | –
CC(C)C[C@@H]1NC(=O)[C@H](CCCCN)NC(=O)[C@H](C(C)C)NC(=O)[C@@H]2CCCN2C(=O)[C@@H](Cc2ccc(O)cc2)NC(=O)[C@H](CC(C)C)NC(=O)[C@H](CCCCN)NC(=O)[C@H](C(C)C)NC(=O)[C@H](CCCCN)NC(=O)[C@H](CC(C)C)NC(=O)[C@@H]2CCCN2C(=O)[C@@H](Cc2ccc(O)cc2)NC(=O)[C@H](CCCCN)NC1=O (cyclo(VKLK[dY]PLKVKL[dY]P)) | 4 (≈ 2.55 µM) | – | 2 (≈ 1.27 µM) | – | – | 16 (≈ 10.2 µM) | 8 (≈ 5.09 µM) | – | 4 (≈ 2.55 µM) | 0.5 (≈ 0.318 µM) | – | – | – | – | – | – | –
CC(C)C[C@@H]1NC(=O)[C@H](CCCCN)NC(=O)[C@H](C(C)C)NC(=O)[C@H](CCCCN)NC(=O)[C@H](CC(C)C)NC(=O)[C@@H]2CCCN2C(=O)[C@@H](Cc2ccc(O)cc2)NC(=O)[C@H](C(C)C)NC(=O)[C@H](CCCCN)NC(=O)[C@H](CCCCN)NC(=O)[C@H](C(C)C)NC(=O)[C@@H]2CCCN2C(=O)[C@@H](Cc2ccc(O)cc2)NC1=O (cyclo(KKV[dY]PLKVKL[dY]PV)) | – | 0.5 (≈ 0.321 µM) | – | 2 (≈ 1.28 µM) | 128 (≈ 82.2 µM) | – | – | – | 8 (≈ 5.14 µM) | – | 0.5 (≈ 0.321 µM) | 16 (≈ 10.3 µM) | – | 2 (≈ 1.28 µM) | – | 16 (≈ 10.3 µM) | –
CC(C)C[C@@H]1NC(=O)[C@H](CCCCN)NC(=O)[C@H](C(C)C)NC(=O)[C@@H]2CCCN2C(=O)[C@@H](Cc2ccc(O)cc2)NC(=O)[C@H](CC(C)C)NC(=O)[C@H](CCCCN)NC(=O)[C@H](C(C)C)NC(=O)[C@H](CCCCN)NC(=O)[C@H](CC(C)C)NC(=O)[C@H](CCCCN)NC(=O)[C@@H]2CCCN2C(=O)[C@@H](Cc2ccc(O)cc2)NC(=O)[C@H](CCCCN)NC(=O)[C@H](CCCCN)NC1=O (cyclo(VKLKK[dY]PKLKVKL[dY]P)) | 64 (≈ 35 µM) | – | 8 (≈ 4.38 µM) | 2 (≈ 1.09 µM) | – | – | 8 (≈ 4.38 µM) | 256 (≈ 140 µM) | 8 (≈ 4.38 µM) | 8 (≈ 4.38 µM) | – | – | 64 (≈ 35 µM) | – | – | 64 (≈ 35 µM) | –
